The record followed here is ChEMBL document CHEMBL1155416, “Ethacrynic acid analogues lacking the alpha,beta-unsaturated carbonyl unit--potential anti-metastatic drugs” (2010).

The IC20 is the concentration needed for an effect of 20%.

The source made the active and inactive calls. The rule behind the calls is not given here.

Assay type in all cases: functional
The nature of experiment [1]: Cytotoxicity against human MCF7/AZ cells assessed as reduction of cell viability after 24 hrs by MTT assay. The method, boiled down: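 MCF-7/AZ cells were seeded at 1.5 × 10^4 cells/well in medium with 5% FBS and penicillin/streptomycin, then grown 24 h at 37 C under 5% CO2. They were exposed 24 h to eight concentrations (1, 5, 10, 20, 40, 60, 80, 100 μM). Part of the medium was removed before adding MTT, and OD was read. Mean OD came from three independent experiments. OD80/IC20 (20% viability loss) was read from the graphs.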
Background: Tetrazolium assays rely on reduction of a dye to a coloured formazan, in cell work by metabolically active cells.

A short description of experiment [2]: (§1) Antimigration against human MCF7/AZ cells at 10 to 25 uM after 24 hrs by wound healing assay. The procedure, abridged: (§2)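 Confluent MCF-7/AZ monolayers were washed twice with PBS and scratched to leave a gap of about 1500 μm, then imaged. Medium with or without compound was added, at concentrations chosen from the 24 h MTT assay. After 24 h of migration the wound was imaged again and compared with the first image. Migration was expressed as migratory velocity (μm/h).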

In experiment [3] the test system is MCF7/AZ. The experiment is described as §1. The method, boiled down:
as §2

`CCC(=O)c1cc(OC)c(OCC(=O)O)c(OC)c1`: the IC20 in experiment [1] was over 100 µM. Also, in experiment [2], the “inhibition (INH)” value was determined as 52%.

For the compound `C=C(CC)C(=O)c1ccc(OCC(=O)O)c(Cl)c1Cl` [ETHACRYNIC ACID], the IC20 in experiment [1] was over 100 µM. Moreover, the inhibition result in experiment [3] was “inactive”.

For `CCC(=O)c1ccc(OCC(=O)O)cc1OC`, in experiment [1], the IC20 was over 100 µM. Besides, the “inhibition (INH)” value in experiment [2] is given as 29%.

Consider `CCC(=O)c1ccc(OCC(=O)O)c(OC)c1`, for which, in experiment [1], the IC20 is over 100 µM. Further, the “inhibition (INH)” value in experiment [2] is reported as 38%.

On to `CCC(=O)c1ccc(OCC(=O)O)c(C)c1`, for which the IC20 in experiment [1] is 20 µM. The inhibition entry in experiment [3] was “inactive”.

With `CCC(=O)c1ccc(OCC(=O)O)cc1C`, in experiment [1], the IC20 was 10 µM. Moreover, the inhibition result in experiment [3] is “inactive”.

For `CCC(=O)c1ccc(OCC(=O)O)cc1`, in experiment [1], the IC20 stood at 25 µM. In addition, in experiment [3], the inhibition result was “inactive”.
